Experimental findings from ChEMBL document CHEMBL1123247, “Nucleoside conjugates. 7. Synthesis and antitumor activity of 1-beta-D-arabinofuranosylcytosine conjugates of ether lipids” (J Med Chem, 1986) are described below.

Bounds are passed on as bounds.

Test [1] deals with L1210. The test is described as follows: Antitumor activity was determined against the ip implanted L1210 leukemia in mice by range in survival days at 400 mg/kg (treatment of 1qd schedule) dosage; Range is 20-33. It counts as functional, Mus musculus. The settings on record: route intraperitoneal. The gist of the method:
(§1)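 DBA/2J mice, 23-28 g, in groups of 6, were inoculated ip with 1×10^6 L1210 cells on day 0. Dosing was ip starting 24 h later on the stated daily schedules. Conjugates were given as sonicated solutions and reference prodrugs as suspensions in 0.9% NaCl with 0.5% Tween-80. Mice were observed daily until death or 45 days. Median survival T/C was calculated from survivors per NCI protocols.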

For test [2], the system named is L1210. Description: Antitumor activity against the ic implanted L1210 lymphoid leukemia in mice expressed as optimal dose (1, 5, 9qd treatment schedule) required to produce greatest increase in life span was determined. It counts as functional, Mus musculus. The gist of the method:
(§2)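 DBA/2J mice, groups of 6 (26-32 g), got 1 × 10^5 L1210 cells ic on day 0. Dosing was ip starting 24 h later, as a sonicated solution or suspension in 0.9% NaCl with 0.5% Tween-80, over a wide dose range. Mice were followed daily until death. Median survival T/C was taken from survivors per NCI protocols, and ILS = (T/C − 1) × 100. Active range means doses giving ILS ≥25%; optimal dose means greatest ILS.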

Test [3] concerns P388. The test is described as follows: Antitumor activity was determined against the ip implanted P388 leukemia in mice by percent median survival rate (treated/control) at 60 mg/kg (treatment of 1-5qd schedule) dosage; >45.0/11.0. It counts as functional, Mus musculus. The settings on record: route intraperitoneal.
Test [4] deals with P388. Description: Antitumor activity against ip implanted P388 leukemia in mice expressed as active dose range (1 qd treatment schedule) required to produce increase in life span by >25% was determined; Range is 300-500. It counts as functional, Mus musculus. The gist of the method:
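P388 leukemia: 1 × 10^6 cells were given ip on day 0 to DBA/2J mice, groups of 6 (23-33 g). Treatment was ip from 24 h after inoculation, vehicle 0.9% NaCl with 0.5% Tween-80. Mice were observed daily until death or 45 days. Median survival T/C was calculated from survivors per NCI protocols, and ILS = (T/C − 1) × 100. Active range means doses giving ILS ≥25%; optimal dose means greatest ILS.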

The test system of test [5] is L1210. Description: Antitumor activity was determined against the ic implanted L1210 lymphoid leukemia in mice by median survival time at 100 mg/kg (treatment of 1-5qd schedule) dosage; 22.0/7.0.
Test [6] has as its system L1210. Description: Antitumor activity was determined against the ip implanted L1210 leukemia in mice by percent median survival rate (treated/control) at 400 mg/kg (treatment of 1qd schedule) dosage; 9.5/8.0. Type of test: functional, Mus musculus. The settings on record: route intraperitoneal. The method, boiled down:
as §1

Test [7] has as its system L1210. Description: Antitumor activity against the ic implanted L1210 lymphoid leukemia in mice expressed as optimal dose (1-9qd treatment schedule) required to produce greatest increase in life span was determined. Type of test: functional, Mus musculus. The gist of the method: as §2
The test system of test [8] is P388. The test is described as follows: Antitumor activity was determined against the ip implanted P388 leukemia in mice by change in […] at 200 mg/kg (treatment of 1-5qd schedule) dosage. It counts as functional, Mus musculus. The settings on record: route intraperitoneal. The method, boiled down: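 P388 leukemia, 1×10^6 cells implanted ip on day 0 into DBA/2J mice, groups of 6 (wt 23-33 g). Dosing ip started 24 h post-inoculation, vehicle 0.9% NaCl containing 0.5% Tween-80. Animals were observed daily until death or 45 days. Outputs were weight change, median survival T/C from survivors per NCI protocols, and %ILS = (T/C − 1) × 100.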

Test [9] deals with L1210. The test is described as follows: Antitumor activity against ip implanted L1210 leukemia in mice expressed as active dose range (1 qd treatment schedule) required to produce increase in life span by >25% was determined; Range is 300-500. Type of test: functional, Mus musculus. The method, boiled down:
(§3)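 DBA/2J mice, groups of 6 (23-28 g), were inoculated ip with 1 × 10^6 L1210 cells on day 0. Dosing was ip from 24 h, in 0.9% NaCl with 0.5% Tween-80 (sonicated solution or suspension). Mice were observed daily until death or day 45. Median survival T/C followed NCI protocols, and ILS = (T/C − 1) × 100. Active range means doses giving ILS ≥25%; optimal dose means greatest ILS.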

The subject of test [10] is L1210. The test is described as follows: Antitumor activity was determined against the ip implanted L1210 leukemia in mice by percent median survival rate (treated/control) at 40 mg/kg (treatment of 1-5qd schedule) dosage; 30.0/8.0. Type of test: functional, Mus musculus. The settings on record: route intraperitoneal. The method, boiled down:
as §1

The subject of test [11] is L1210. The test is described as follows: Antitumor activity was determined against the ic implanted L1210 lymphoid leukemia in mice by range in survival days at 80 mg/kg (1-5qd treatment schedule) dosage; Range is 11-24. It counts as functional, Mus musculus.
Test [12] concerns L1210. The test is described as follows: Antitumor activity was determined against the ic implanted L1210 lymphoid leukemia in mice by change in […] at 133 mg/kg (1,5,9qd treatment schedule) dosage. It counts as functional, Mus musculus. The method, boiled down:
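DBA/2J mice, 6 per group (wt 26-32 g), inoculated ic with 1×10^5 L1210 cells on day 0. Dosing ip began 24 h after inoculation, with a sonicated solution or suspension in 0.9% NaCl containing 0.5% Tween-80, given over a range of doses. Animals were followed daily until death. Body weight change, median survival T/C, and %ILS = (T/C − 1) × 100 were computed from survivors per NCI protocols.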

The subject of test [13] is L1210. Description: Antitumor activity was determined against the ip implanted L1210 leukemia in mice by change in […] at 300 mg/kg (treatment of 1qd schedule) dosage. It counts as functional, Mus musculus. The settings on record: route intraperitoneal. The method, boiled down:
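DBA/2J mice, 6 per group (wt 23-28 g), inoculated ip with 1×10^6 L1210 cells on day 0. Treatment was given ip in 0.9% NaCl with 0.5% Tween-80, starting 24 h later. Weight change was taken on day 8. Mice were observed daily until death or 45 days. Median survival T/C and %ILS = (T/C − 1) × 100 came from survivors per NCI protocols, and 45-day survivors were counted.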

The test system of test [14] is L1210. Description: Antitumor activity against ic implanted L1210 lymphoid leukemia in mice expressed as active dose range (1,5,9qd treatment schedule) required to produce increase in life span by >25% was determined; Range 67-133. It counts as functional, Mus musculus. The gist of the method:
as §2

The subject of test [15] is L1210. The test is described as follows: Antitumor activity against ip implanted L1210 leukemia in mice expressed as active dose range (1-5qd treatment schedule) required to produce increase in life span by >25% was determined; Range is 10-80. It counts as functional, Mus musculus. The gist of the method:
as §3

Test [16] deals with L1210. Description: Antitumor activity was determined against the ic implanted L1210 lymphoid leukemia in mice by percent increase in life span at 133 mg/kg (1,5,9qd treatment schedule) dosage. Type of test: functional, Mus musculus. The method, boiled down: as §2
In test [17] the test system is P388. The test is described as follows: Antitumor activity was determined against the ip implanted P388 leukemia in mice by percent median survival rate (treated/control) at 500 mg/kg (1 qd treatment schedule) dosage; >45.0/11.0. Type of test: functional, Mus musculus. The settings on record: route intraperitoneal.
Test [18] has as its system P388. Description: Antitumor activity was determined against the ip implanted P388 leukemia in mice by percent increase in life span at 500 mg/kg (1 qd treatment schedule) dosage. Conditions: route intraperitoneal. It counts as functional, Mus musculus. The method, boiled down:
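DBA/2J mice, 23-33 g, in groups of 6, were inoculated ip with 1×10^6 P388 cells on day 0. Dosing was ip from 24 h on the stated schedules, in 0.9% NaCl with 0.5% Tween-80 (sonicated solution or suspension). Survival was followed daily until death or 45 days. Median T/C was calculated from survivors per NCI protocols, with ILS = (T/C − 1) × 100.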

For the compound `CCCCCCCCCCCCCCCCOCC(COP(=O)(O)OP(=O)(O)OC[C@H]1O[C@@H](n2ccc(N)nc2=O)[C@@H](O)[C@@H]1O)OC(=O)CCCCCCCCCCCCCCC` (mixture of isomers), the Range in the test with L1210 [1] is 20. Moreover, in the test on L1210 [2], the Optimal dose amounted to 167 mg. The T/C (as a rule, the result in the treated group divided by that in the control group, in per cent) in the test with P388 [3] is reported as above 45%. Moreover, the Active dose range with P388 [4] was 300 mg/kg/day. This compound displayed a median survival time in the test with L1210 [5] of 22 days.

`Nc1ccn([C@@H]2O[C@H](CO)[C@@H](O)[C@@H]2O)c(=O)n1` [CYTARABINE] yielded a T/C with L1210 [6] of 9.5%. This compound also displayed an Optimal dose in the test with L1210 [7] of 100 mg. For the same compound, in the test on P388 [8], the Weight change is on record as -3.62 g mouse-1.

On to `CCCCCCCCCCCCCCCCCCOCC(COP(=O)(O)OP(=O)(O)OC[C@H]1O[C@@H](n2ccc(N)nc2=O)[C@@H](O)[C@@H]1O)OC(=O)CCCCCCCCCCCCCCC` (mixture of isomers), for which the Active dose range with L1210 [9] worked out at 300 mg/kg/day.

In turn, `CCCCCCCCCCCCCCCC(=O)OC[C@H](COP(=O)(O)OP(=O)(O)OC[C@H]1O[C@@H](n2ccc(N)nc2=O)[C@@H](O)[C@@H]1O)OC(=O)CCCCCCCCCCCCCCC` came in with a median survival time with L1210 [10] of 30 days. Further, in the test with L1210 [11], the Range worked out at 11. The values for the Weight change in the test with L1210 [12] and in the test on L1210 [13] were -1.11 g mouse-1 and -0.62 g mouse-1, respectively. Besides, the Active dose range came out at 67 mg/kg/day with L1210 [14] and 10 mg/kg/day in the test on L1210 [15]. Moreover, the results for the ILS with L1210 [16] and in the test with P388 [18] were 150 and above 309, respectively. In the test with P388 [17], this compound gave a T/C above 45%.
